Assay results published in ChEMBL document CHEMBL1765011, “Synthesis and c-Met kinase inhibition of 3,5-disubstituted and 3,5,7-trisubstituted quinolines: identification of 3-(4-acetylpiperazin-1-yl)-5-(3-nitrobenzylamino)-7- (trifluoromethyl)quinoline as a novel anticancer agent” (J Med Chem, 2011).

Legend:
[1] = biological target: T1, Hepatocyte growth factor receptor (Homo sapiens, UniProt P08581); test: Inhibition of purified recombinant c-Met after 60 mins by ELISA
[2] = biological target: Hepatocyte growth factor receptor (Mus musculus) (UniProt P16056); test: Inhibition of TPR-MET autophosphorylation in mouse BaF3 cells after 4 hrs by Western blotting; type: cell-based
Outline: (§1)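 Exponentially growing cells were treated with compound for 4 h at 37 °C and lysed in SDS sample buffer. Lysates were run on 10% SDS-PAGE and blotted to nitrocellulose. Blots were probed for phospho-c-Met and total c-Met, with GAPDH as loading control, and detected by ECL.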

BaF3 [3] = test: Antiproliferative activity against mouse BAF3 cells expressing TPR-Met after 72 hrs in presence of IL-3; type: functional, cell-based; conditions: BaF3, 72 h
Outline: (§2)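 Cells were seeded and exposed next day to a range of compound concentrations for 72 h. Proliferation was read by sulforhodamine B or MTT assay, and IC50 derived.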

NIH3T3 [4] = test: Antiproliferative activity against mouse NIH/3T3 cells after 72 hrs; type: functional, cell-based; conditions: NIH3T3, 72 h; outline: as §2
BaF3 [5] = test: Antiproliferative activity against mouse BAF3 cells expressing TPR-Met after 72 hrs in absence of IL-3; type: functional, cell-based; conditions: BaF3, 72 h; outline: as §2
NIH3T3 [6] = test: Antiproliferative activity against mouse NIH/3T3 cells expressing TPR-Met after 72 hrs; type: functional, cell-based; conditions: NIH3T3, 72 h; outline: as §2
[7] = biological target: Hepatocyte growth factor receptor (Mus musculus) (UniProt P16056); test: Inhibition of TPR-MET autophosphorylation in mouse NIH3T3 cells after 4 hrs by Western blotting; type: cell-based; outline: as §1
[8] = biological target: T1, Hepatocyte growth factor receptor; test: Inhibition of purified recombinant c-Met at 10 uM after 60 mins by ELISA
[9] = Half life in mouse at 10 mg/kg, iv; type: ADME, organism-based; set-up: dose 10 mg/kg, route intravenous; conditions: in vivo
Outline: (§3)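 Single iv dose of 10 mg/kg to mice, vehicle DMSO/Tween 80/normal saline. Clearance and half-life were derived from plasma concentration-time data. Average of three runs.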

[10] = Oral bioavailability in mouse at 20 mg/kg; type: ADME, organism-based; conditions: in vivo
[11] = Volume of distribution at steady state in mouse at 10 mg/kg, iv; type: ADME, organism-based; set-up: dose 10 mg/kg, route intravenous; conditions: in vivo, read-out: Vdss
[12] = AUC (0 to infinity) in mouse at 20 mg/kg, po; type: ADME, organism-based; set-up: dose 20 mg/kg, route oral, time infinity; conditions: plasma
Outline: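 Mice dosed orally at 20 mg/kg in DMSO/Tween 80/normal saline vehicle; plasma concentration-time profile used to derive AUC0-∞. Values are the average of three runs.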

[13] = Clearance in mouse at 10 mg/kg, iv; type: ADME, organism-based; set-up: dose 10 mg/kg, route intravenous; conditions: in vivo; outline: as §3
[14] = Tmax in mouse at 20 mg/kg, po; type: ADME, organism-based; set-up: dose 20 mg/kg, route oral; conditions: in vivo
[15] = Cmax in mouse at 20 mg/kg, po; type: ADME, organism-based; set-up: dose 20 mg/kg, route oral; conditions: in vivo
Outline: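 Oral 20 mg/kg single dose to mice, vehicle DMSO/Tween 80/normal saline. Cmax was read from the plasma concentration-time profile. Average of three runs.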

NCI-H441 = test: Antiproliferative activity against human NCI-H441 cells after 72 hrs; conditions: NCI-H441, 72 h
SNU-5 = test: Antiproliferative activity against human SNU5 cells after 72 hrs; conditions: SNU-5, 72 h
MDA-MB-231 = test: Antiproliferative activity against human MDA-MB-231 cells after 72 hrs; conditions: MDA-MB-231, 72 h
NCI-H1993 = test: Antiproliferative activity against human NCI-H1993 cells after 72 hrs; conditions: NCI-H1993, 72 h
SNU1 = test: Antiproliferative activity against human SNU1 cells after 72 hrs; conditions: SNU1, 72 h
BXPC-3 = test: Antiproliferative activity against human BxPC3 cells after 72 hrs; conditions: BXPC-3, 72 h
MKN-45 = test: Antiproliferative activity against human MKN45 cells after 72 hrs; conditions: MKN-45, 72 h
MCF7 = test: Antiproliferative activity against human MCF7 cells after 72 hrs; conditions: MCF7, 72 h
[16] = Half life in mouse at 2.5 mg/kg, iv; type: ADME, organism-based; set-up: dose 2.5 mg/kg, route intravenous; conditions: in vivo
Outline: (§4)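 Single iv dose to mice in DMSO/Tween 80/normal saline vehicle, reduced to 2.5 mg/kg because of poor solubility. Clearance and half-life were taken from plasma concentration-time data. Average of three runs.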

[17] = Clearance in mouse at 2.5 mg/kg, iv; type: ADME, organism-based; set-up: dose 2.5 mg/kg, route intravenous; conditions: in vivo; outline: as §4
[18] = Volume of distribution at steady state in mouse at 2.5 mg/kg, iv; type: ADME, organism-based; set-up: dose 2.5 mg/kg, route intravenous; conditions: in vivo, read-out: Vdss

Sequence of Hepatocyte growth factor receptor (Mus musculus) (P16056 whole entry): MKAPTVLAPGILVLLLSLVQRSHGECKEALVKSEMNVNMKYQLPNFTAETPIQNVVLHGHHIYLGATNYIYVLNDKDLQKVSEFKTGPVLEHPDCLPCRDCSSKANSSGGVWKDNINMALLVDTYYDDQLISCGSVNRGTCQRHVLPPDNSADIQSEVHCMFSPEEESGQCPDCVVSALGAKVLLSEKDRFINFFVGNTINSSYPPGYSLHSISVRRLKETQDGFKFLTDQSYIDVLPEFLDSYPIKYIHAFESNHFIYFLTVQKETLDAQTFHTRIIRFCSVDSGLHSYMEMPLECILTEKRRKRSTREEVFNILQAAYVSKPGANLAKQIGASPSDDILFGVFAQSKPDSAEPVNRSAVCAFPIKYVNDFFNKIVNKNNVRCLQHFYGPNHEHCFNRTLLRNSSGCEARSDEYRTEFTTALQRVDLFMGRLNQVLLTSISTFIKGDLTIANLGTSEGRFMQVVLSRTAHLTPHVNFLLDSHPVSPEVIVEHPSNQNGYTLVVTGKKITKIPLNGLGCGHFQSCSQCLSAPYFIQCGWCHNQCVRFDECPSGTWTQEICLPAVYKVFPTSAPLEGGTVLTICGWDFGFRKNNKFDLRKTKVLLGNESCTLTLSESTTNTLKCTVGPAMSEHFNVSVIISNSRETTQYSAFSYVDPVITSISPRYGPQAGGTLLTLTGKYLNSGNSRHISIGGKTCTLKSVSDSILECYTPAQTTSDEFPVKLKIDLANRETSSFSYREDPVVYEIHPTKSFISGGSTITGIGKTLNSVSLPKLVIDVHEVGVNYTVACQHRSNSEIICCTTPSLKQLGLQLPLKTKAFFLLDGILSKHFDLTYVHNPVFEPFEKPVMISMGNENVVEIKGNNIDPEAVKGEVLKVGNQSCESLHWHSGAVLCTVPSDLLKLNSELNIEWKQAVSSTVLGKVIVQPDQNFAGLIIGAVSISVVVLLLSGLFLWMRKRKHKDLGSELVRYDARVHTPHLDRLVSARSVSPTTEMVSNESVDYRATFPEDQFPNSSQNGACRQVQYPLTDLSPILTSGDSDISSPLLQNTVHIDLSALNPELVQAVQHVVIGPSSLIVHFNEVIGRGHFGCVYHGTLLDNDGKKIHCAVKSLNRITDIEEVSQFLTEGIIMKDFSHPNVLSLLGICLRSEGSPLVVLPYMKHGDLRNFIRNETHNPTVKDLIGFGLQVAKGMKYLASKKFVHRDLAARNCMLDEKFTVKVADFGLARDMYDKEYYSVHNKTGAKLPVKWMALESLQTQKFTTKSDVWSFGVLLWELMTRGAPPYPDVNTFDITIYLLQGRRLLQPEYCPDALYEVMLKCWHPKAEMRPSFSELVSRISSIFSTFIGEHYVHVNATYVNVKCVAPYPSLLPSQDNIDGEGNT
T1 sequence (P08581 whole entry): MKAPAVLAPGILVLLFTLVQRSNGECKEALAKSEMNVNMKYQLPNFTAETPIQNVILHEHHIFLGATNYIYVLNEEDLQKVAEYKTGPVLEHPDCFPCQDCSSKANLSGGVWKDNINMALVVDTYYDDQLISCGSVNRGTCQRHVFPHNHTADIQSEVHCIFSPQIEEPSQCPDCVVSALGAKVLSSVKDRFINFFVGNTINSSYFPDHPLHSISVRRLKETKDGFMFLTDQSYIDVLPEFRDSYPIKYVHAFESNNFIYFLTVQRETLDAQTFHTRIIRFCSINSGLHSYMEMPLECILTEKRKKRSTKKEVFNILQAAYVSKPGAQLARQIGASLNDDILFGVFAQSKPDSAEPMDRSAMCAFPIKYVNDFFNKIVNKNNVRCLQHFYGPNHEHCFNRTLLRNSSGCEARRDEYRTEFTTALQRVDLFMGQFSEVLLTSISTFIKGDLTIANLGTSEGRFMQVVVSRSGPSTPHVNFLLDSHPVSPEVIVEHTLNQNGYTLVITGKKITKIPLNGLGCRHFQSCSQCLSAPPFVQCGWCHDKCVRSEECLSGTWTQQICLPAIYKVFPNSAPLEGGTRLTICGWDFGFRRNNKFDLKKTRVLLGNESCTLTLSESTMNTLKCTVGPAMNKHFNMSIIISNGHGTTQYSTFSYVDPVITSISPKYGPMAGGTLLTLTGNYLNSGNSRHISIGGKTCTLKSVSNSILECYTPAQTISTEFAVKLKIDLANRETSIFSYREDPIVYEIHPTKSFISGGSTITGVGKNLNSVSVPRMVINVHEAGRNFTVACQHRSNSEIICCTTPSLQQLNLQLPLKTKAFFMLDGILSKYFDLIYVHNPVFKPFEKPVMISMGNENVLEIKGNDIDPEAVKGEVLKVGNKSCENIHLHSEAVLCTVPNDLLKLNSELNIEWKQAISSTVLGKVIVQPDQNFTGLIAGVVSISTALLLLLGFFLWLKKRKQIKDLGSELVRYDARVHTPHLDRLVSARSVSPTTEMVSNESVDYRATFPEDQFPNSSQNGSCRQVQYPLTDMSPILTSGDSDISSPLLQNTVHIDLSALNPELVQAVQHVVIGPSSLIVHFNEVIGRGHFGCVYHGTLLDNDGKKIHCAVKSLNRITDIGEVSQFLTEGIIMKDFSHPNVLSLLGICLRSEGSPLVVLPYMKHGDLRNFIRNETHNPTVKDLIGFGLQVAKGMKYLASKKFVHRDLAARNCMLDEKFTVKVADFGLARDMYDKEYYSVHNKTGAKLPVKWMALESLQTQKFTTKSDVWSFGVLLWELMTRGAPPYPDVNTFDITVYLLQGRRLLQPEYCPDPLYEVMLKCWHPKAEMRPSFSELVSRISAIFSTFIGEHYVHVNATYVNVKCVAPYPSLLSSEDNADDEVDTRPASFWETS

Compound: CN1CCN(c2cnc3cccc(-c4cccc([N+](=O)[O-])c4)c3c2)CC1
- IC50 [1]: 2.3 µM

Compound: COC(=O)N1CCN(c2cnc3cc(C(F)(F)F)cc(NCc4cccc([N+](=O)[O-])c4)c3c2)CC1
- IC50 [1]: 0.043 µM

Compound: CN1CCN(c2cnc3cccc(-c4ccc5ccccc5c4)c3c2)CC1
- IC50 [1]: 5.8 µM

Compound: CN1CCN(c2cnc3cc(C(F)(F)F)cc(OCc4cccc([N+](=O)[O-])c4)c3c2)CC1
- IC50 [1]: 0.0027 µM

Compound: O=[N+]([O-])c1cccc(CNc2cc(C(F)(F)F)cc3ncc(N4CCN(S(=O)(=O)C5CC5)CC4)cc23)c1
- IC50 [1]: 0.00084 µM
- inhibition [2]: Dose-dependent effect
- IC50 (BaF3 [3]): ≥ 50 µM
- IC50 (NIH3T3 [4]): ≥ 50 µM
- IC50 (BaF3 [5]): 0.5 µM
- IC50 (NIH3T3 [6]): 1.4 µM
- inhibition [7]: Dose-dependent effect

Compound: CN1CCN(c2cnc3cccc(-c4cccs4)c3c2)CC1
- IC50 [1]: 14.3 µM

Compound: CCN1CCN(c2cnc3cc(C(F)(F)F)cc(NCc4cccc([N+](=O)[O-])c4)c3c2)CC1
- IC50 [1]: 0.00101 µM
- inhibition [2]: Dose-dependent effect
- IC50 (BaF3 [3]): 10.1 µM
- IC50 (NIH3T3 [4]): 13.2 µM
- IC50 (BaF3 [5]): 0.37 µM
- IC50 (NIH3T3 [6]): 2.6 µM
- inhibition [7]: Dose-dependent effect

Compound: O=C(O)CN1CCN(c2cnc3cc(C(F)(F)F)cc(NCc4cccc([N+](=O)[O-])c4)c3c2)CC1
- IC50 [1]: 0.0044 µM

Compound: CN1CCN(c2cnc3cccc(-c4ccco4)c3c2)CC1
- IC50 [1]: 12.7 µM

Compound: CCN1CCN(c2cnc3cc(NCc4cccc([N+](=O)[O-])c4)cc(C(F)(F)F)c3c2)CC1
- inhibition [8]: 46.6%

Compound: CC(=O)N1CCN(c2cnc3cccc(NC(=O)Nc4cccc([N+](=O)[O-])c4)c3c2)CC1
- IC50 [1]: 22.4 µM

Compound: CN1CCN(c2cnc3cc(C(F)(F)F)cc(NCc4cccc(F)c4)c3c2)CC1
- IC50 [1]: 0.45 µM

Compound: CCN1CCN(c2cnc3cc(C(F)(F)F)cc(NCc4cccc(O)c4)c3c2)CC1
- IC50 [1]: 0.23 µM

Compound: CN1CCN(c2cnc3cccc(NCc4cccc([N+](=O)[O-])c4)c3c2)CC1
- IC50 [1]: 0.166 µM

Compound: O=[N+]([O-])c1cccc(CNc2cc(C(F)(F)F)cc3ncc(N4CCNCC4)cc23)c1
- IC50 [1]: 0.0022 µM

Compound: CCOC(=O)CN1CCN(c2cnc3cc(C(F)(F)F)cc(NCc4cccc([N+](=O)[O-])c4)c3c2)CC1
- half-life [9]: 1.13 h
- IC50 [1]: 0.00077 µM
- bioavailability [10]: 8.2%
- Vd [11]: 1.36 L/kg
- inhibition [2]: Dose-dependent effect
- IC50 (BaF3 [3]): 14.1 µM
- AUC(0-inf) [12]: 700 ng·h/mL
- IC50 (NIH3T3 [4]): ≥ 50 µM
- clearance [13]: 40.5 mL/min/kg
- IC50 (BaF3 [5]): 1.4 µM
- IC50 (NIH3T3 [6]): 5.9 µM
- Tmax [14]: 0.5 h
- inhibition [7]: Dose-dependent effect
- Cmax [15]: 279 ng/mL

Compound: CN1CCN(c2cnc3cccc(NS(=O)(=O)c4cccc([N+](=O)[O-])c4)c3c2)CC1
- IC50 [1]: 3.44 µM

Compound: O=[N+]([O-])c1cccc(CNc2cc(C(F)(F)F)cc3ncc(N4CCCCC4)cc23)c1
- IC50 [1]: 0.0034 µM

Compound: Cc1[nH]c(/C=C2\C(=O)Nc3ccc(S(=O)(=O)N(C)c4cccc(Cl)c4)cc32)c(C)c1C(=O)N1CCN(C)CC1
- IC50 (NCI-H441): 13 µM
- IC50 (SNU-5): 0.8 µM
- IC50 (MDA-MB-231): 11 µM
- IC50 [1]: 0.014 µM
- IC50 (NCI-H1993): 7.3 µM
- IC50 (BaF3 [3]): 6.4 µM
- IC50 (NIH3T3 [4]): ≥ 50 µM
- IC50 (SNU1): 7 µM
- IC50 (BXPC-3): 16 µM
- IC50 (BaF3 [5]): 0.53 µM
- IC50 (MKN-45): 1.3 µM
- IC50 (MCF7): 6.2 µM
- IC50 (NIH3T3 [6]): 6.5 µM

Compound: O=[N+]([O-])c1cccc(CNc2cc(C(F)(F)F)cc3ncc(N4CCOCC4)cc23)c1
- IC50 [1]: 0.00072 µM
- inhibition [2]: Dose-dependent effect
- IC50 (BaF3 [3]): ≥ 50 µM
- IC50 (NIH3T3 [4]): ≥ 50 µM
- IC50 (BaF3 [5]): 4.2 µM
- IC50 (NIH3T3 [6]): 4 µM
- inhibition [7]: Dose-dependent effect

Compound: CCN1CCN(c2cnc3cc(C(F)(F)F)cc(NCc4cccc(C#N)c4)c3c2)CC1
- IC50 [1]: 0.0056 µM

Compound: CN1CCN(c2cnc3cccc(NC(=S)Nc4cccc([N+](=O)[O-])c4)c3c2)CC1
- inhibition [8]: 12.4%

Compound: CN1CCN(c2cnc3cc(C(F)(F)F)cc(NS(=O)(=O)c4cccc([N+](=O)[O-])c4)c3c2)CC1
- IC50 [1]: 0.099 µM

Compound: CN1CCN(c2cnc3cccc(OC(=O)c4cccn(-c5ccc(F)cc5)c4=O)c3c2)CC1
- inhibition [8]: 12.6%

Compound: CN1CCN(c2cnc3cccc(OCc4cccc(C#N)c4)c3c2)CC1
- IC50 [1]: 12.3 µM

Compound: CN1CCN(c2cnc3cccc(OCc4cccc(F)c4)c3c2)CC1
- inhibition [8]: 25.8%

Compound: CCN1CCN(c2cnc3cc(C(F)(F)F)cc(NCc4ccc(F)cc4)c3c2)CC1
- IC50 [1]: 10 µM

Compound: CN1CCN(c2cnc3cccc(NC(=O)c4cccn(-c5ccc(F)cc5)c4=O)c3c2)CC1
- IC50 [1]: 5.3 µM

Compound: CS(=O)(=O)N1CCN(c2cnc3cc(C(F)(F)F)cc(NCc4cccc([N+](=O)[O-])c4)c3c2)CC1
- half-life [16]: 0.97 h
- IC50 [1]: 0.00082 µM
- bioavailability [10]: 3.7%
- inhibition [2]: Dose-dependent effect
- IC50 (BaF3 [3]): ≥ 50 µM
- AUC(0-inf) [12]: 366 ng·h/mL
- IC50 (NIH3T3 [4]): ≥ 50 µM
- clearance [17]: 43.3 mL/min/kg
- Vd [18]: 1.72 L/kg
- IC50 (BaF3 [5]): 8.8 µM
- IC50 (NIH3T3 [6]): 2.2 µM
- Tmax [14]: 1.33 h
- inhibition [7]: Dose-dependent effect
- Cmax [15]: 59.3 ng/mL

Compound: CN1CCN(c2cnc3cc(NCc4cccc([N+](=O)[O-])c4)cc(C(F)(F)F)c3c2)CC1
- inhibition [8]: 8.9%

Compound: CC(=O)N1CCN(c2cnc3cccc(NCc4cccc([N+](=O)[O-])c4)c3c2)CC1
- IC50 [1]: 0.11 µM

Compound: CN1CCN(c2cnc3cccc(OC(=O)c4cccc([N+](=O)[O-])c4)c3c2)CC1
- inhibition [8]: 7.3%

Compound: CN1CCN(c2cnc3cccc(NC(=O)Nc4cccc([N+](=O)[O-])c4)c3c2)CC1
- inhibition [8]: 25.2%

Compound: CN1CCN(c2cnc3cccc(OCc4cccc([N+](=O)[O-])c4)c3c2)CC1
- IC50 [1]: 0.14 µM

Compound: CN1CCN(c2cnc3cc(C(F)(F)F)cc(NCc4cccnc4)c3c2)CC1
- IC50 [1]: 0.16 µM

Compound: CN1CCN(c2cnc3cccc(-c4ccc(F)cc4)c3c2)CC1
- inhibition [8]: 29.9%

Compound: CC(=O)N1CCN(c2cnc3cccc(NC(=S)Nc4cccc([N+](=O)[O-])c4)c3c2)CC1
- inhibition [8]: 13.9%

Compound: CC(=O)N1CCN(c2cnc3cccc(NS(=O)(=O)c4cccc([N+](=O)[O-])c4)c3c2)CC1
- IC50 [1]: 2.56 µM

Compound: CN1CCN(c2cnc3cccc(-c4cccc(O)c4)c3c2)CC1
- inhibition [8]: 30.7%

Compound: CN1CCN(c2cnc3cccc(OS(=O)(=O)c4cccc([N+](=O)[O-])c4)c3c2)CC1
- IC50 [1]: 1.2 µM

Compound: CC(C)(C)OC(=O)N1CCN(c2cnc3cc(C(F)(F)F)cc(NCc4cccc([N+](=O)[O-])c4)c3c2)CC1
- IC50 [1]: 0.0106 µM
